From ChEMBL document CHEMBL1156640, “Cyclopeptides with anti-inflammatory activity from seeds of Annona montana” (J Nat Prod, 2008) come the findings set out here.

Test [1] has as its system Ca9-22. Kind of test: Cytotoxicity against human Ca9-22 cells. It counts as functional, cell-based.
The subject of test [2] is MDA-MB-231. Description: Cytotoxicity against human MDA-MB-231 cells. The format is functional, cell-based.
The test system of test [3] is KB. Description: Cytotoxicity against human KB cells. The format is functional, cell-based.
Test [4] relates to A549. Description: Cytotoxicity against human A549 cells. It counts as functional, cell-based.
For test [5], the system named is J774.A1. Kind of test: Antiinflammatory activity in mouse J774A.1 cells assessed as decrease in LPS-stimulated TNFalpha production at 30 ug/ml. The arrangement: scale not given: the % may be the effect or the level left. It counts as functional. Put shortly: (§1)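 J774A.1 murine macrophages at 1 × 10⁶/mL in RPMI 1640 with 10% heat-inactivated FBS and 2 mM L-glutamine, 37 °C, 5% CO₂. Cells preincubated with cyclopeptide at 37 °C for 30 min, then stimulated with LPS (0.1 µg/mL) for a further 6 h. TNF-α and IL-6 in culture medium measured by ELISA. DMSO-treated cells served as controls.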

Test [6] has as its system Hep 3B2. Kind of test: Cytotoxicity against human Hep3B cells. It counts as functional, cell-based.
Test [7] deals with HepG2. Description: Cytotoxicity against human HepG2 cells. The format is functional, cell-based.
Test [8] deals with J774.A1. Kind of test: Antiinflammatory activity in mouse J774A.1 cells assessed as decrease in LPS-stimulated IL6 production at 30 ug/ml. Set-up: scale not given: the % may be the effect or the level left. The format is functional. Put shortly: as §1
Test [9] deals with MCF7. Kind of test: Cytotoxicity against human MCF7 cells. The format is functional, cell-based.
Test [10] relates to J774.A1. Description: Antiinflammatory activity in mouse J774A.1 cells assessed as decrease in pam3Cys-stimulated IL6 production at 3 ug/ml. It counts as functional, cell-based. Put shortly: (§2)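 J774A.1 murine macrophages at 1 × 10⁶/mL in RPMI 1640 with 10% heat-inactivated FBS and 2 mM L-glutamine, 37 °C, 5% CO₂. Cells pretreated with cyclopeptide for 30 min, then stimulated with the TLR2 ligand Pam3Cys for an additional 6 h. TNF-α or IL-6 in culture medium determined by ELISA.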

Test [11] concerns J774.A1. Kind of test: Antiinflammatory activity in mouse J774A.1 cells assessed as decrease in pam3Cys-stimulated TNFalpha production at 3 ug/ml. The format is functional. Put shortly:
as §2

For test [12], the system named is J774.A1. Description: Antiinflammatory activity in mouse J774A.1 cells assessed as decrease in LPS-stimulated IL6 production at 3 ug/ml.
For test [13], the system named is J774.A1. Description: Antiinflammatory activity in mouse J774A.1 cells assessed as decrease in pam3Cys-stimulated IL6 production at 3 ug/ml.
Test [14] has as its system J774.A1. Kind of test: Antiinflammatory activity in mouse J774A.1 cells assessed as decrease in LPS-stimulated TNFalpha production at 3 ug/ml. The format is functional, cell-based. Put shortly:
as §1

For test [15], the system named is J774.A1. Description: Antiinflammatory activity in mouse J774A.1 cells assessed as decrease in LPS-stimulated TNFalpha production at 1 ug/ml. It counts as functional, cell-based. The method in brief:
as §1

In test [16] the test system is J774.A1. Description: Antiinflammatory activity in mouse J774A.1 cells assessed as decrease in pam3Cys-stimulated TNFalpha production at 1 ug/ml. It counts as functional, cell-based. Put shortly: as §2
Test [17] relates to J774.A1. Description: Antiinflammatory activity in mouse J774A.1 cells assessed as decrease in LPS-stimulated IL6 production at 3 ug/ml. The format is functional, cell-based. Put shortly:
as §1

Test [18] relates to J774.A1. Kind of test: Antiinflammatory activity in mouse J774A.1 cells assessed as decrease in LPS-stimulated IL6 production at 3 to 50 ug/ml. It counts as functional, cell-based. Put shortly: as §1
Test [19] deals with J774.A1. Kind of test: Antiinflammatory activity in mouse J774A.1 cells assessed as decrease in LPS-stimulated TNFalpha production at 3 to 50 ug/ml. It counts as functional, cell-based. The method in brief:
as §1

The test system of test [20] is J774.A1. Kind of test: Antiinflammatory activity in mouse J774A.1 cells assessed as decrease in pam3Cys-stimulated IL6 production at 3 to 50 ug/ml. The format is functional, cell-based. Put shortly: as §2
The subject of test [21] is J774.A1. Kind of test: Antiinflammatory activity in mouse J774A.1 cells assessed as decrease in pam3Cys-stimulated TNFalpha production at 50 ug/ml. The format is functional. The method in brief: as §2
For test [22], the system named is J774.A1. Kind of test: Antiinflammatory activity in mouse J774A.1 cells assessed as decrease in pam3Cys-stimulated IL6 production. The format is functional, cell-based. Put shortly: as §2
Test [23] deals with J774.A1. Description: Antiinflammatory activity in mouse J774A.1 cells assessed as decrease in pam3Cys-stimulated TNFalpha production at 30 ug/ml. The format is functional. The method in brief:
as §2

In test [24] the test system is J774.A1. Kind of test: Antiinflammatory activity in mouse J774A.1 cells assessed as decrease in pam3Cys-stimulated TNFalpha production at 10 ug/ml. The format is functional. The method in brief:
as §2

Test [25] concerns J774.A1. Kind of test: Antiinflammatory activity in mouse J774A.1 cells assessed as decrease in pam3Cys-stimulated TNFalpha production at 5 ug/ml. The format is functional. Put shortly: as §2

pIC50: −log10 of the molar value. Calls of active or inactive are those of the source. The rule behind the calls is not given here. Peptide text beside a SMILES is read from it.

As to `CC(C)[C@@H]1NC(=O)[C@H](Cc2ccccc2)NC(=O)CNC(=O)[C@@H]2CCCN2C(=O)[C@H](C)NC(=O)[C@H](CO)NC1=O` [ANNUMURICATIN C] (cyclo(APGFVS)), the result in test [1], in test [2], in [4], in test [6], in [7] and in test [9] was inactive. The pIC50 – broadly, −log10 of the IC50, conventionally taken in molar units – in test [3] is 6.00. The Activity in test [5] and in test [8] was 50% in each case.
Turning to `CC(C)C[C@@H]1NC(=O)CNC(=O)[C@@H]2CCCN2C(=O)[C@H]([C@@H](C)O)NC(=O)[C@H](Cc2c[nH]c3ccccc23)NC(=O)[C@H](C)NC(=O)[C@H](CC(N)=O)NC1=O` [CYCLOMONTANIN A] (cyclo(AWTPGLN)), the Activity entry in test [10] is “Active”; in test [11] (1 ug/ml, in the assay text read “at 1 ug/ml” for “at 3 ug/ml”), “Active”; in test [12], “Active”; in test [13] it was “Active”; in test [14] it was “Active”; in test [15] it was “Active”. The outcome in test [16] and in [17] was Active. Besides, the Activity in test [5] and in [8] was 50% each time.
Regarding `CC(C)[C@@H]1NC(=O)[C@H](Cc2c[nH]cn2)NC(=O)[C@H](CC(N)=O)NC(=O)[C@H](Cc2ccccc2)NC(=O)[C@H]([C@@H](C)O)NC(=O)[C@@H]2CCCN2C(=O)[C@@H]2CCCN2C(=O)[C@H](Cc2ccccc2)NC(=O)[C@H](CC(N)=O)NC1=O` [CYCLOMONTANIN C] (cyclo(FNHVNFPPT)), the outcome in test [18], in test [19] and in [20] was Active. For the same compound, the Activity in test [5] and in test [8] was 50% each time.
With `CC(C)C[C@@H]1NC(=O)CNC(=O)[C@@H]2CCCN2C(=O)[C@H](CC(N)=O)NC(=O)[C@H](C)NC(=O)[C@H](Cc2ccc(O)cc2)NC(=O)[C@@H]2CCCN2C1=O` [CYCLOMONTANIN D] (cyclo(ANPGLPY)), the inhibition (in general, the percentage by which the read-out fell short of the control) at 3 µg/mL in test [11] worked out at 20%. Besides, in test [21], the inhibition at 50 µg/mL turned out to be 90%. For the same compound, the values for the Activity result in [22], in test [5] and in [8] were “Dose-dependent effect”, 50% and 50%, respectively. Moreover, in test [23], the inhibition at 30 µg/mL is 85%. Moreover, in test [24], the inhibition at 10 µg/mL worked out at 60%. In [25], the inhibition at 5 µg/mL came out at 50%.
